According to ChEMBL document CHEMBL4002574, “Structure-based exploration and exploitation of the S4 subsite of norovirus 3CL protease in the design of potent and permeable inhibitors” (Eur J Med Chem, 2017):

What was measured:
[1] = Cytotoxicity against human HG23 cells measured after 72 hrs by […] CytoTox-96 non-radioactive assay; type: cell-based
[2] = Inhibition of Norovirus 3CL protease preincubated for 30 mins followed by addition of Edans-DFHLQ/GP-Dabcyl as substrate measured after 1 hr by FRET assay
How it was run: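 Protease preincubated 30 min at 37°C with serially diluted compound or DMSO in 20 mM HEPES pH 8, 200 mM NaCl, 0.4 mM EDTA, 60% glycerol, 6 mM DTT; Edans-DFHLQ/GP-Dabcyl substrate then added. Fluorescence (ex 360/em 460 nm) read 1 h later; background (substrate, no protease) subtracted; IC50 from variable-slope dose-response fit.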

[3] = test system: Norovirus; assay: Antiviral activity Norovirus infected in human HG23 cells assessed as decrease in viral RNA level measured after 48 hrs by qRT-PCR analysis; type: functional, cell-based; conditions: HG23, 48 h
How it was run: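 Norwalk virus replicon-bearing HG23 cells, confluent and semi-confluent, exposed 48 h to compound (up to 100 μM) or DMSO (<0.1%) in medium. Total RNA extracted, viral genome quantified by real-time qRT-PCR; EC50 derived from concentration-response data.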

SMILES | CC50 at 72 h [1] | IC50 [2] | EC50 [3]
O=C[C@H](C[C@@H]1CCNC1=O)NC(=O)[C@H](CC1CCCCC1)NC(=O)OCCc1cccc(Cl)c1 | 43200 nM | 600 nM | 100 nM
O=C1NCC[C@H]1C[C@H](NC(=O)[C@H](CC1CCCCC1)NS(=O)(=O)c1ccc(-c2ccccc2)cc1)C(O)S(=O)(=O)O (stereo partly specified) | > 100000 nM | 1100 nM | 1200 nM
O=C(N[C@@H](CC1CCCCC1)C(=O)N[C@@H](C[C@@H]1CCNC1=O)C(O)S(=O)(=O)O)OCCc1cccc(Cl)c1 (stereo partly specified) | 46700 nM | 500 nM | 100 nM
O=C[C@H](C[C@@H]1CCNC1=O)NC(=O)[C@H](CC1CCCCC1)NS(=O)(=O)c1ccc(-c2ccccc2)cc1 | > 100000 nM | 1300 nM | 1300 nM
CCCCCCCCS(=O)(=O)N[C@@H](CC1CCCCC1)C(=O)N[C@@H](C[C@@H]1CCNC1=O)C(O)S(=O)(=O)O (stereo partly specified) | 35400 nM | 1100 nM | 200 nM
O=C[C@H](C[C@@H]1CCNC1=O)NC(=O)[C@H](CC1CCCCC1)NS(=O)(=O)CCc1cccc(Cl)c1 | > 100000 nM | 2300 nM | 1100 nM
O=C1NCC[C@H]1C[C@H](NC(=O)[C@H](CC1CCCCC1)NS(=O)(=O)c1ccc(Cl)cc1)C(O)S(=O)(=O)O (stereo partly specified) | > 100000 nM | 5100 nM | 7200 nM
O=C1NCC[C@H]1C[C@H](NC(=O)[C@H](CC1CCCCC1)NS(=O)(=O)CCc1cccc(Cl)c1)C(O)S(=O)(=O)O (stereo partly specified) | > 100000 nM | 1900 nM | 800 nM
COc1ccc(OCCCS(=O)(=O)N[C@@H](CC2CCCCC2)C(=O)N[C@H](C=O)C[C@@H]2CCNC2=O)cc1 | > 100000 nM | 1800 nM | 200 nM
CCCCCCCCCCOC(=O)N[C@@H](CC1CCCCC1)C(=O)N[C@@H](C[C@@H]1CCNC1=O)C(O)S(=O)(=O)O (stereo partly specified) | 34500 nM | 400 nM | 200 nM
O=C[C@H](C[C@@H]1CCNC1=O)NC(=O)[C@H](CC1CCCCC1)NS(=O)(=O)Cc1ccccc1 | > 100000 nM | 4500 nM | 4100 nM
O=C1NCC[C@H]1C[C@H](NC(=O)[C@H](CC1CCCCC1)NS(=O)(=O)Cc1ccc(Cl)cc1)C(O)S(=O)(=O)O (stereo partly specified) | > 100000 nM | 1200 nM | 2200 nM
CCCCCCCCS(=O)(=O)N[C@@H](CC1CCCCC1)C(=O)N[C@H](C=O)C[C@@H]1CCNC1=O | 33800 nM | 1200 nM | 300 nM
O=C[C@H](C[C@@H]1CCNC1=O)NC(=O)[C@H](CC1CCCCC1)NS(=O)(=O)CCc1ccccc1 | > 100000 nM | 1800 nM | 700 nM
O=C1NCC[C@H]1C[C@H](NC(=O)[C@H](CC1CCCCC1)NS(=O)(=O)c1ccc(F)cc1)C(O)S(=O)(=O)O (stereo partly specified) | > 100000 nM | 6200 nM | 2100 nM
O=C1NCC[C@H]1C[C@H](NC(=O)[C@H](CC1CCCCC1)NS(=O)(=O)c1cccs1)C(O)S(=O)(=O)O (stereo partly specified) | > 100000 nM | 8500 nM | 8100 nM

SMILES | CC50 at 72 h [1] | IC50 [2] | EC50 [3]
O=C1NCC[C@H]1C[C@H](NC(=O)[C@H](CC1CCCCC1)NS(=O)(=O)Cc1ccccc1)C(O)S(=O)(=O)O (stereo partly specified) | > 100000 nM | 4300 nM | 4300 nM
O=C[C@H](C[C@@H]1CCNC1=O)NC(=O)[C@H](CC1CCCCC1)NS(=O)(=O)c1ccc(F)cc1 | > 100000 nM | 4800 nM | 2000 nM
O=C[C@H](C[C@@H]1CCNC1=O)NC(=O)[C@H](CC1CCCCC1)NS(=O)(=O)c1ccc(Cl)cc1 | > 100000 nM | 5800 nM | 3500 nM
O=C[C@H](C[C@@H]1CCNC1=O)NC(=O)[C@H](CC1CCCCC1)NS(=O)(=O)Cc1ccc(Cl)cc1 | > 100000 nM | 1800 nM | 2400 nM
O=C1NCC[C@H]1C[C@H](NC(=O)[C@H](CC1CCCCC1)NS(=O)(=O)CCc1ccccc1)C(O)S(=O)(=O)O (stereo partly specified) | > 100000 nM | 2100 nM | 800 nM
O=C1NCC[C@H]1C[C@H](NC(=O)[C@H](CC1CCCCC1)NS(=O)(=O)c1ccccc1)C(O)S(=O)(=O)O (stereo partly specified) | > 100000 nM | 13500 nM | 12300 nM
O=C1NCC[C@H]1C[C@H](NC(=O)[C@H](CC1CCCCC1)NS(=O)(=O)c1cccc(Cl)c1)C(O)S(=O)(=O)O (stereo partly specified) | > 100000 nM | 5700 nM | 1900 nM
O=C[C@H](C[C@@H]1CCNC1=O)NC(=O)[C@H](CC1CCCCC1)NS(=O)(=O)c1cccs1 | > 100000 nM | 10400 nM | 8500 nM
O=C1NCC[C@H]1C[C@H](NC(=O)[C@H](CC1CCCCC1)NS(=O)(=O)CCN1C(=O)c2ccccc2C1=O)C(O)S(=O)(=O)O (stereo partly specified) | > 100000 nM | 2600 nM | 2100 nM
O=C(N[C@@H](CC1CCCCC1)C(=O)N[C@@H](C[C@@H]1CCNC1=O)C(O)S(=O)(=O)O)OCCOCc1ccccc1 (stereo partly specified) | > 100000 nM | 1600 nM | 300 nM
O=C[C@H](C[C@@H]1CCNC1=O)NC(=O)[C@H](CC1CCCCC1)NC(=O)OCCOCc1ccccc1 | > 100000 nM | 2100 nM | 200 nM
O=C[C@H](C[C@@H]1CCNC1=O)NC(=O)[C@H](CC1CCCCC1)NS(=O)(=O)CCN1C(=O)c2ccccc2C1=O | > 100000 nM | 2500 nM | 2300 nM
O=C[C@H](C[C@@H]1CCNC1=O)NC(=O)[C@H](CC1CCCCC1)NS(=O)(=O)c1cccc(Cl)c1 | > 100000 nM | 5500 nM | 2300 nM
CCCCCCCCCCOC(=O)N[C@@H](CC1CCCCC1)C(=O)N[C@H](C=O)C[C@@H]1CCNC1=O | 32100 nM | 300 nM | 100 nM
O=C[C@H](C[C@@H]1CCNC1=O)NC(=O)[C@H](CC1CCCCC1)NS(=O)(=O)c1ccccc1 | > 100000 nM | 8500 nM | 9500 nM
COc1ccc(OCCCS(=O)(=O)N[C@@H](CC2CCCCC2)C(=O)N[C@@H](C[C@@H]2CCNC2=O)C(O)S(=O)(=O)O)cc1 (stereo partly specified) | > 100000 nM | 1600 nM | 200 nM
